Screening results: PubChem BioAssay, SRMLSC
Many of the other results were omitted from the sample, so hits are more common in it than they were.
H69AR inhibit: proliferation blockers of H69AR lung cancer cells, primary screen, cell-based, human, 86K library; 85,000 tested, 6% active; viability, % at 10 µM; H69AR lung tumor viability, ATP luminescence, 72 h; hits give low values;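 active means viability at or below 40%; inactive means viability above 40%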;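 further: multidrug resistant small cell line overexpressing MRP-1 efflux transporter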
HCT116 bCat-KO: primary screen for growth suppressors in beta-catenin knockout HCT116 cells (colon tumor, human). HCT116 beta-catenin knockout viability, CellTiter-Glo, 60 h; hits give low values. viability, % at 10 µM. 140,000 tested, 1.5% active;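 active means viability at or under a set limit, the compound median less 4 SD, cut at about 6% in these data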
PTEN del growth: growth suppression of PTEN-null HCT116, primary screen, cell-based, CellTiter-Glo; HCT116 PTEN-null viability, 60 h; hits give low values; viability, % at 10 µM; 140,000 tested, 1.2% active; AID 827, 2007;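 active means viability at or below a set limit, 4 SD under the median of all tested compounds, cut at about 3.7% in these data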;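 further: PTEN knockout HCT116 line with beta catenin targeted HCT116 as companion control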
HUVEC prolif 384: inhibitors of HUVEC proliferation, primary screen, cell-based, 384-well; CellTiter-Glo luminescence, 72 h; hits give low values; viability, % at 10 µM (by protocol); 86,000 tested, 1.1% active; AID 648, 2007;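 active means viability at or below 30%; inactive means viability above 30%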
Lung fibro prol: antiproliferative effect on LL 47 fibroblasts – human, LL 47 cells, CellTiter-Glo luminescence, primary screen. 85,000 tested, 1.1% active. LL 47 human lung fibroblast viability, ATP luminescence; hits give low values. AID 719, 2007. viability, % at 10 µM;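 active means viability at or below 50% in the single dose screen; inactive means viability above 50%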;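 further: compound exposure lasted 72 h before the ATP readout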
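material = human LL 47 lung fibroblast cells | dosing = compounds added from tenfold dosing solution, 0.1% DMSO final | timing = overnight cell rest, 72 h compound treatment at 37 °C | measured by = CellTiter-Glo luminescence measuring cellular ATP | evaluation = % viability versus median cells-only luminescence | control set = cell-only wells, no compound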
Hits are given with their value; . = inactive; / = no result shown.

SMILES	H69AR inhibit	HCT116 bCat-KO	PTEN del growth	HUVEC prolif 384	Lung fibro prol
O=C(CCCc1nc(-c2ccccc2Cl)no1)NCc1cccnc1	39.0	.	.	.	.
COc1ccc(-c2csc(N(CCCN(C)C)C(=O)c3cccs3)n2)cc1	22.0	.	.	.	.
COc1cccc(N(C(=O)CS(=O)CC(=O)Nc2ccc(F)cc2)C(C(=O)NC2CCCCC2)c2cccs2)c1 (stereo not drawn)	/	.	.	/	/
Cc1cc(C)nc(-n2nc(C)cc2NC(=O)CNC(C)c2ccccc2)n1 (stereo not drawn)	/	.	.	/	/
O=C(c1cc2ccccc2oc1=O)N(c1ccc(Cl)cc1)C1C=CS(=O)(=O)C1 (stereo not drawn)	/	.	.	/	/
CC1CCCC(C)N1C(=O)CSc1nnc(-c2c[nH]c3ccccc23)o1 (stereo not drawn)	.	.	.	.	.
Cc1ccccc1NC(=O)c1c(-c2ccccc2)noc1C	.	.	.	.	.
NS(=O)(=O)c1ccc(N2N=C(c3ccccc3)CC2c2cccc(F)c2)cc1 (stereo not drawn)	/	.	.	/	/
CCCCCn1c(=O)[nH]c2cc(C(=O)N3CCN(Cc4ccc5c(c4)OCO5)CC3)ccc2c1=O	9.3	.	.	.	.
COc1ccc(S(=O)(=O)Oc2ccc3c(c2)O/C(=C\c2cccnc2)C3=O)cc1	17	.	.	.	.
COc1ccc(-c2[nH]c(-c3ccc(F)cc3)nc2SCC(=O)NCc2ccco2)cc1OC	39.5	.	.	.	.
O=c1c2ccccc2c2c(O)nc(-c3ccccc3)n2n1Cc1ccccc1	/	.	.	/	/
CC12CCC(C(=O)NNc3ccc([N+](=O)[O-])cc3)(CC1=O)C2(C)C (stereo not drawn)	/	.	.	/	/
Cc1ccc(Nc2ncnc3c2oc2ccccc23)cc1	.	.	.	.	.
Cc1n[nH]c(C)c1N1C(=O)c2cccc3c(N4CCCCCC4)ccc(c23)C1=O	35	.	.	.	.
Cc1cc(N(C)Cc2ccccc2)nc(-c2ccccc2)n1	24	.	.	.	.
O=c1c(C(c2ccccc2)c2c(O)sc3ccccc3c2=O)c(O)sc2ccccc12	36	.	.	.	.
CSc1nsc(SCc2ccc(F)cc2)n1	30.3	.	.	.	/
CC1CCc2nc(NC(=O)CSc3nc4ccccc4o3)sc2C1 (stereo not drawn)	31	.	.	.	.
COc1cccc(C2=CC(c3cccc(OC)c3OC)n3nnnc3N2)c1 (stereo not drawn)	/	.	.	/	/
Cc1cc(O)ccc1NC(=O)CCN1C(=O)c2ccc([N+](=O)[O-])cc2C1=O	/	.	.	/	/
O=C(NCc1ccco1)c1cnn2c(C(F)(F)F)cc(-c3cccs3)nc12	7.1	.	.	.	.
O=C(Cn1nc(Cl)nc1Cl)c1ccc2c(c1)OCCO2	38	.	.	.	.
COc1ccc(C(=O)C(C)Oc2cccc(NC(=O)c3cccc([N+](=O)[O-])c3)c2)cc1 (stereo not drawn)	/	.	.	/	/
O=C1CC(Sc2ncccn2)C(=O)N1c1ccccc1 (stereo not drawn)	.	.	.	.	.
SMILES	H69AR inhibit	HCT116 bCat-KO	PTEN del growth	HUVEC prolif 384	Lung fibro prol
CC1(C)Cc2c(c(N3CCOCC3)nc3sc4c(NCc5ccco5)nnnc4c23)CS1	37.0	.	.	.	.
Cc1cc(C(=O)Cn2nc(C(=O)O)c3ccccc3c2=O)c(C)n1-c1ccc(F)cc1	/	.	.	/	/
Cc1ccc(C)c(Cc2c(C)nc3c(C(=O)NCc4ccc5c(c4)OCO5)cnn3c2C)c1	.	.	.	.	.
CCc1ccc2[nH]c(=O)c(CN(CCCN3CCOCC3)C(=O)Nc3ccc(F)cc3)cc2c1	33.8	.	.	.	.
CCCCN(CCCC)c1nc(OC)nc(-n2nnc(C(C)=O)c2C)n1	37	.	.	.	.
O=[N+]([O-])/C=C/c1cn(Cc2ccc(F)cc2)c2ccccc12	/	1.9	1.4	/	/
C=CCSc1nccc(-c2nn(-c3ccc(C)cc3)ccc2=O)n1	21.0	.	.	.	.
COc1ccc2[nH]c(=O)c(CN(CC3CCCO3)C(=O)Nc3ccccc3OC)cc2c1 (stereo not drawn)	20	.	.	.	.
Cn1c(SCC#N)nnc1-c1cnccn1	.	.	.	.	.
CC1CCC(NC(=O)CN2C(=O)COc3ccc(S(=O)(=O)N4CCCC4)cc32)CC1 (stereo not drawn)	/	.	.	/	/
CSc1ncc(Cl)c(C(=O)C(C#N)c2nc3c(C)cc(C)cc3c(=O)[nH]2)n1 (stereo not drawn)	.	.	.	.	.
COC(=O)c1ccccc1NC(=O)CCc1ccccc1	/	.	.	/	/
CC1CC(C)CN(Cc2nc(N)nc(Nc3ccc4ccccc4c3)n2)C1 (stereo not drawn)	12	.	.	.	.
C=CCNC(=O)/C(C#N)=C\c1cc(Cl)c(O)c(OCC)c1	/	.	.	/	/
CN(C)S(=O)(=O)c1ccc(C(=O)Nc2nnc(SCc3cccc(F)c3)s2)cc1	/	.	.	/	/
O=C(Nc1nnc(-c2cccs2)o1)c1cccc(C(F)(F)F)c1	23.4	.	.	.	.
O=C(NC1CCCCC1)C(c1cccnc1)N(C(=O)CCl)c1cccc(Cl)c1 (stereo not drawn)	/	3.9	3.1	/	/
CCOc1ccc2[nH]c(=O)c(CN(Cc3ccc(F)cc3)C(=O)c3ccco3)cc2c1	16	.	.	.	.
O=C(N/N=C/c1ccc([N+](=O)[O-])o1)c1ccc(O)cc1	/	3.2	.	/	/
O=C(c1cc(-c2cccc(O)c2)on1)N1CCN(C(c2ccccc2)c2ccccc2)CC1	5.2	.	.	.	.
CCOc1ccc(/C=N/Nc2cc(=O)n(C)c(=O)n2C)cc1	/	.	.	/	/
C=CCn1c(SCC(=O)NCCOC)nnc1-c1cc2c(s1)CCC(CC)C2 (stereo not drawn)	/	.	.	/	/
COc1cc(C(=O)N2CCCc3ccccc32)cc(OC)c1OC	25	.	.	.	.
O=C(NC1CCCCC1)N(Cc1cc2cc3c(cc2[nH]c1=O)OCCO3)C1CCCCC1	36	.	.	.	.
CCOc1ccc(N(CC(=O)Nc2cccc(OC)c2)S(=O)(=O)c2c(C)noc2C)cc1	.	.	.	.	.
SMILES	H69AR inhibit	HCT116 bCat-KO	PTEN del growth	HUVEC prolif 384	Lung fibro prol
Cc1ccc(/C(O)=C2\C(=O)C(=O)N(Cc3cccnc3)C2c2ccccc2[N+](=O)[O-])cc1 (stereo not drawn)	/	.	.	/	/
CCC1(C)C(Nc2c(C)cccc2C)=NC(=S)N1c1ccc(NC(C)=O)cc1 (stereo not drawn)	/	.	.	/	/
CCOC(=O)C(C(=O)Nc1ccccc1C)C1CCCCC1 (stereo not drawn)	.	.	.	.	.
CC(=O)Nc1ccc2nc(-c3ccc(Br)o3)[nH]c2c1	/	.	.	/	/
CC(=O)Oc1ccc2ccccc2c1C(NC(=O)Cc1ccccc1)c1ccc(Cl)cc1 (stereo not drawn)	/	0.8	0.9	/	/
Cn1c(=O)[nH]c(=O)c2c1nc(N1CCC(Cc3ccccc3)CC1)n2Cc1ccccc1	20	.	.	.	.
CCOC(=O)COc1ccc(Br)cc1/C=C\c1[nH]c(=O)[nH]c(=O)c1[N+](=O)[O-]	/	.	.	/	/
COC(=O)c1nn2c(C(F)(F)F)cc(-c3ccc(Br)o3)nc2c1Br	33.2	/	/	.	.
Cc1ccc2c(c1)c1c(n2CC(O)Cn2c(C)nc3ccccc32)/C(=N\O)CCC1 (stereo not drawn)	2.7	.	.	3.4	.
